Reference: ChEMBL document CHEMBL3751714, “Antileishmanial activity of novel indolyl-coumarin hybrids: Design, synthesis, biological evaluation, molecular docking study and in silico ADME prediction” (Bioorg Med Chem Lett, 2016)
In brackets after ≈: the same amount, converted by molar mass.

Legend:
[1] = tested on: Leishmania donovani; assay: Antileishmanial activity against promastigotes of Leishmania donovani MHOM/IN/80/DD8 after 72 hrs by MTT assay; type: functional, organism-based; settings: MHOM/IN/80/DD8, 72 h
Method in brief: (§1)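 Cultured L. donovani promastigotes (strain […]) were exposed to the compounds. Viability was read by a modified MTT assay, in which formazan output tracks metabolically active cells. The concentration that cut growth by 50% (IC50) was found by graphic interpolation.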

[2] = Antioxidant activity of the compound assessed as DPPH radical scavenging after 30 mins by spectrophotometric analysis; type: physicochemical
Method in brief: (§2)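 DPPH radical scavenging assay. The control contained all reagents except the test compound. % scavenging = [(A control − A sample)/[…]] × 100, taken from absorbance readings.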

[3] = tested on: HeLa; assay: Cytotoxicity against human HeLa cells assessed as cell viability at 100 ug/ml by microscopic analysis; type: cell-based
Method in brief: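 HeLa cells were treated at 100 μg/mL and assessed by the MTT method. Cells were also viewed under a microscope at 10X magnification.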

[4] = Antioxidant activity assessed as ABTS radical scavenging activity by TEAC assay; type: physicochemical
[5] = Antioxidant activity of the compound; type: physicochemical; method in brief: as §2
[6] = tested on: Leishmania donovani; assay: Antileishmanial activity against promastigotes of Leishmania donovani assessed as parasite growth inhibition; type: functional, organism-based; method in brief: as §1
[7] = tested on: Leishmania major; assay: Antileishmanial activity against promastigotes of Leishmania major MHOM/IL/67/LRC-L43 assessed as parasite growth inhibition after 24 hrs by uranyl acetate/ magnesium uranyl acetate/lead citrate staining-based electron microscopic analysis; type: functional, organism-based; settings: MHOM/IL/67/LRC-L43, 24 h
[8] = tested on: Leishmania major; assay: Antileishmanial activity against stationary-phase promastigotes of Leishmania major MRHO/IR/75/ER assessed as parasite growth inhibition after 48 hrs by Neubar chamber method; type: functional, organism-based

| Compound | IC50 [2] [µg/mL] | IC50 [1] [µg/mL] | other results |
| --- | --- | --- | --- |
| O=C(CC(c1c(Cl)cccc1Cl)c1c[nH]c2ccccc12)c1c(O)c2ccccc2oc1=O (configuration not stated) | 13.49 (≈ 28.2 µM) | 95 (≈ 199 µM) | Activity [3]: Non-toxic |
| O=C(CC(c1ccccc1Cl)c1c[nH]c2ccccc12)c1c(O)c2ccccc2oc1=O (configuration not stated) | 39.62 (≈ 89.3 µM) | 102 (≈ 230 µM) |  |
| N#Cc1ccc(C(CC(=O)c2c(O)c3ccccc3oc2=O)c2c[nH]c3ccccc23)cc1 (configuration not stated) | 13.74 (≈ 31.6 µM) | 102 (≈ 234 µM) |  |
| O=c1oc2ccccc2cc1C1=Nn2c(nnc2-c2ccccc2)SC1 |  |  | IC50 [4]: 39.9 µg/mL (≈ 111 µM) |
| O=C1O[C@H]([C@@H](O)CO)C(O)=C1O [ASCORBIC ACID] | 12.8 (≈ 72.7 µM) |  |  |
| O=C(/C=C/c1ccc(O)c(O)c1)c1ccc(O)cc1O [BUTEIN] |  |  | IC50 [5]: 3.3 µg/mL (≈ 12.1 µM) |
| Cc1cc(C(C)(C)C)c(O)c(C(C)(C)C)c1 [BUTYLATED HYDROXYTOLUENE] | 16.5 (≈ 74.9 µM) |  |  |
| C=CC(C)(C)c1cc(/C=C/C(=O)c2ccc(O)cc2)c(OC)cc1O [LICOAGROCHACONE A] |  |  | IC50 [6]: 2700 nM; IC50 [7]: 2.5 µg/mL (≈ 7.39 µM) |
| CC(C)=CCC/C(C)=C/CC/C(C)=C/COc1ccc2ccc(=O)oc2c1 [UMBELLIPRENIN] |  |  | IC50 [8]: 13.3 µM |

The next lines start with results.

| IC50 [2] [µg/mL] | Compound | IC50 [1] [µg/mL] | other results |
| --- | --- | --- | --- |
| 71.08 (≈ 161 µM) | O=C(CC(c1ccc(O)c(O)c1)c1c[nH]c2ccccc12)c1c(O)c2ccccc2oc1=O (configuration not stated) | 231 (≈ 523 µM) |  |
| 47.35 (≈ 111 µM) | O=C(CC(c1ccc(F)cc1)c1c[nH]c2ccccc12)c1c(O)c2ccccc2oc1=O (configuration not stated) | 156 (≈ 364 µM) |  |
| 58.91 (≈ 138 µM) | O=C(CC(c1ccc(O)cc1)c1c[nH]c2ccccc12)c1c(O)c2ccccc2oc1=O (configuration not stated) | 288 (≈ 676 µM) |  |
| 13.24 (≈ 28.2 µM) | COc1ccc(C(CC(=O)c2c(O)c3ccccc3oc2=O)c2c[nH]c3ccccc23)c(OC)c1 (configuration not stated) | 250 (≈ 531 µM) |  |
| 46.35 (≈ 104 µM) | O=C(CC(c1ccc(Cl)cc1)c1c[nH]c2ccccc12)c1c(O)c2ccccc2oc1=O (configuration not stated) | 125 (≈ 282 µM) |  |
| 19.02 (≈ 40.5 µM) | COc1ccc(OC)c(C(CC(=O)c2c(O)c3ccccc3oc2=O)c2c[nH]c3ccccc23)c1 (configuration not stated) | 99 (≈ 211 µM) |  |
| 16.21 (≈ 36.9 µM) | COc1ccc(C(CC(=O)c2c(O)c3ccccc3oc2=O)c2c[nH]c3ccccc23)cc1 (configuration not stated) | 174 (≈ 396 µM) |  |
| 12.4 (≈ 30.3 µM) | O=C(CC(c1ccccc1)c1c[nH]c2ccccc12)c1c(O)c2ccccc2oc1=O (configuration not stated) | 95.5 (≈ 233 µM) |  |
| 63.16 (≈ 135 µM) | COc1ccc(C(CC(=O)c2c(O)c3ccccc3oc2=O)c2c[nH]c3ccccc23)cc1OC (configuration not stated) | 212 (≈ 452 µM) |  |
